One assay concerns ERK1/2. Put plainly: Western blot of activated ERK1/2 in 293T^CIC cells. In kind it is cell-based, human. The conditions noted are these: 10 μM, 4 h. Background: In western blotting, separated proteins are transferred to a membrane and probed.
The test system of assay [1] is DUSP6. Nature of the assay: Western blot of DUSP6 expression in 1205Lu melanoma cells. The conditions noted are these: 1205Lu (BRAF^V600E), 2 μM PLX4032, 0, 6, 24 h. In kind it is cell-based.
In assay [2] the test system is DUSP6. Nature of the assay: Western blot of DUSP6 expression in 293T / 293T^CIC cells. In kind it is cell-based, human. The conditions noted are these: parental 293T, 10 ng/mL FGF, various times; SCH772984 10 μM. In short, it runs like this:
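Parental and CIC-knockout 293T cells grown in high-glucose DMEM with 10% FBS and penicillin-streptomycin. Cells stimulated with 10 ng/mL FGF for various times, with or without 10 uM ERK inhibitor, then lysed. DUSP6 detected by western blot.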

In a further assay the test system is ERK signaling. Nature of the assay: Block of ERK signaling in MCF7 cells. In kind it is cell-based, human.

Regarding `CN1CCN(c2ccc(-c3ccncc3-c3cc(F)c(O)c(F)c3)cc2)CC1` [LJH685], the “levels of activated ERK1/2” value in the assay with ERK1/2 is on record as “did not reduce the levels of activated ERK1/2”.
With `CCCS(=O)(=O)Nc1ccc(F)c(C(=O)c2c[nH]c3ncc(-c4ccc(Cl)cc4)cc23)c1F` [PLX4032], the DUSP6 expression result with DUSP6 [1] was “time-dependent decrease of DUSP6 expression”.
On to `O=C(Nc1ccc2[nH]nc(-c3ccncc3)c2c1)[C@@H]1CCN(CC(=O)N2CCN(c3ccc(-c4ncccn4)cc3)CC2)C1` [SCH772984], for which, in the assay on DUSP6 [2], the DUSP6 expression result was “drop”. For the same molecule, the “effectiveness to block ERK signaling” value in the assay with ERK signaling was “not effective to block the ERK signaling in MCF7 cells”.

These data come from paper PMC7578760 (iScience, 2020).
